# Measured values from publication PMC12783166 (Clinical Pharmacokinetics, 2025).
# “Also recorded” adds a separate entry of the source.
# Experiments:
# [1] = Individual predicted steady-state exposures; assay type: in vivo, human; conditions: for AUC / Cmax: human, plasma, oral
# How it was run: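 Steady-state AUC24, Ctrough, Cmax and Cavg were derived from each individual's Bayesian post hoc estimates from the final three-compartment population PK model, with sequential zero-/first-order lagged absorption. Values are summarised per […] as mean (SD) and median (5th–95th percentile).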
# [2] = Covariate evaluation of model-predicted 60 mg steady-state exposures; assay type: in vivo, human
# How it was run: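 Final population model predicted steady-state AUC24 and Cmax for 60 mg once daily in EM phase 2b/3, EM phase 3 and CM phase 3 patients. Covariates included renal function, age, sex, weight, race and comedication with BCRP inhibitors, BCRP substrates or statins. Each subgroup is given as a geometric mean ratio with 95% CI against its reference group.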
# [3] = cited from earlier work
# [4] = system: calcitonin gene-related peptide receptor; conditions: plasma concentration threshold; cited from earlier work
# P-gp = conditions: cited from earlier work
# BCRP = conditions: cited from earlier work
# OATP1B1 = conditions: cited from earlier work
# OAT1 = conditions: cited from earlier work
# [5] = model-predicted steady state, 60 mg daily
# [6] = oral administration of a 60-mg dose
compound,measurement,setting,value
"C[C@@H]1[C@H](c2c(F)ccc(F)c2F)C[C@H](NC(=O)c2cnc3c(c2)C[C@@]2(C3)C(=O)Nc3ncccc32)C(=O)N1CC(F)(F)F [atogepant, Atogepant]","Cavg, Median (5th to 95th percentile)","[1]; PROGRESS CM, 60 mg QD",120 (21.9–908) ng/mL
same,"Ctrough, Mean (SD)","[1]; PROGRESS CM, 60 mg QD",18.8 (24) ng/mL
same,"Ctrough, Median (5th to 95th percentile)","[1]; PROGRESS CM, 60 mg QD",14.4 (2.23–287) ng/mL
same,"Time above ½EC90 (4.2 ng/mL or 7 nM), Mean (SD)","[1]; PROGRESS CM, 60 mg QD",23.9 (0.88) hr
same,"Time above ½EC90 (4.2 ng/mL or 7 nM), Median (5th to 95th percentile)","[1]; PROGRESS CM, 60 mg QD",24.0 (15.5–24.0) hr
same,AUC,"[1]; 10 mg, AUC24, Mean (SD), ADVANCE EM, 10 mg QD",525 ng·h/mL
same,AUC,"[1]; 10 mg, AUC24, Mean (SD), CGP-MD-01 EM, 10 mg QD",461 ng·h/mL
same,AUC,"[1]; 10 mg, AUC24, Median (5th to 95th percentile), ADVANCE EM, 10 mg QD",464 ng·h/mL
same,AUC,"[1]; 10 mg, AUC24, Median (5th to 95th percentile), CGP-MD-01 EM, 10 mg QD",464 ng·h/mL
same,Cmax,"[1]; 10 mg, Mean (SD), ADVANCE EM, 10 mg QD",81.7 ng/mL
same,Cmax,"[1]; 10 mg, Mean (SD), CGP-MD-01 EM, 10 mg QD",74.5 ng/mL
same,Cmax,"[1]; 10 mg, Median (5th to 95th percentile), ADVANCE EM, 10 mg QD",73.3 ng/mL
same,Cmax,"[1]; 10 mg, Median (5th to 95th percentile), CGP-MD-01 EM, 10 mg QD",73.9 ng/mL
same,AUC,"[1]; 30 mg, AUC24, Mean (SD), ADVANCE EM, 30 mg QD",1830 ng·h/mL
same,AUC,"[1]; 30 mg, AUC24, Mean (SD), CGP-MD-01 EM, 30 mg BID",3900 ng·h/mL
same,AUC,"[1]; 30 mg, AUC24, Mean (SD), CGP-MD-01 EM, 30 mg QD",1710 ng·h/mL
same,AUC,"[1]; 30 mg, AUC24, Median (5th to 95th percentile), ADVANCE EM, 30 mg QD",1560 ng·h/mL
same,AUC,"[1]; 30 mg, AUC24, Median (5th to 95th percentile), CGP-MD-01 EM, 30 mg BID",3180 ng·h/mL
same,AUC,"[1]; 30 mg, AUC24, Median (5th to 95th percentile), CGP-MD-01 EM, 30 mg QD",1590 ng·h/mL
same,AUC,"[1]; 30 mg, AUC24, Median (5th to 95th percentile), PROGRESS CM, 30 mg BID",3230 ng·h/mL
same,Cmax,"[1]; 30 mg, Mean (SD), ADVANCE EM, 30 mg QD",271 ng/mL
same,Cmax,"[1]; 30 mg, Mean (SD), CGP-MD-01 EM, 30 mg BID",327 ng/mL
same,Cmax,"[1]; 30 mg, Mean (SD), CGP-MD-01 EM, 30 mg QD",260 ng/mL
same,Cmax,"[1]; 30 mg, Median (5th to 95th percentile), ADVANCE EM, 30 mg QD",244 ng/mL
same,Cmax,"[1]; 30 mg, Median (5th to 95th percentile), CGP-MD-01 EM, 30 mg BID",284 ng/mL
same,Cmax,"[1]; 30 mg, Median (5th to 95th percentile), CGP-MD-01 EM, 30 mg QD",247 ng/mL
same,Cmax,"[1]; 30 mg, Median (5th to 95th percentile), PROGRESS CM, 30 mg BID",296 ng/mL
same,AUC,"[1]; 60 mg, AUC24, Mean (SD), ADVANCE EM, 60 mg QD",3740 ng·h/mL
same,AUC,"[1]; 60 mg, AUC24, Mean (SD), CGP-MD-01 EM, 60 mg BID",7940 ng·h/mL
same,AUC,"[1]; 60 mg, AUC24, Mean (SD), CGP-MD-01 EM, 60 mg QD",3640 ng·h/mL
same,AUC,"[1]; 60 mg, AUC24, Mean (SD), ELEVATE EM, 60 mg QD",3530 ng·h/mL
same,AUC,"[1]; 60 mg, AUC24, Median (5th to 95th percentile), ADVANCE EM, 60 mg QD",3220 ng·h/mL
same,AUC,"[1]; 60 mg, AUC24, Median (5th to 95th percentile), CGP-MD-01 EM, 60 mg BID",6900 ng·h/mL
same,AUC,"[1]; 60 mg, AUC24, Median (5th to 95th percentile), CGP-MD-01 EM, 60 mg QD",3450 ng·h/mL
same,AUC,"[1]; 60 mg, AUC24, Median (5th to 95th percentile), ELEVATE EM, 60 mg QD",3310 ng·h/mL
same,AUC,"[1]; 60 mg, AUC24, Median (5th to 95th percentile), PROGRESS CM, 60 mg QD",2900 ng·h/mL
same,Cmax,"[1]; 60 mg, Mean (SD), ADVANCE EM, 60 mg QD",561 ng/mL
same,Cmax,"[1]; 60 mg, Mean (SD), CGP-MD-01 EM, 60 mg BID",634 ng/mL
same,Cmax,"[1]; 60 mg, Mean (SD), CGP-MD-01 EM, 60 mg QD",545 ng/mL
same,Cmax,"[1]; 60 mg, Median (5th to 95th percentile), ADVANCE EM, 60 mg QD",504 ng/mL
same,Cmax,"[1]; 60 mg, Median (5th to 95th percentile), PROGRESS CM, 60 mg QD",504 ng/mL
same,Effect of mild or moderate renal impairment on atogepant PK,[2]; model-predicted,no clinically relevant effect
same,Change of Cmax with BCRP inhibitors,[2]; [5],No change; also recorded: no impact
same,Decrease of AUC24 with use of BCRP inhibitors,[2]; [5],1%
same,Decrease of AUC24 with use of BCRP substrates,[2]; [5],3%
same,Decrease of Cmax with use of BCRP substrates,[2]; [5],3%
same,Increase of AUC24 with use of statins,[2]; [5],14%
same,Increase of Cmax with use of statins,[2]; [5],13%
same,"Effect of age, BCRP inhibitors, BCRP substrates, statins, body weight, race, renal function and sex on steady-state AUC24 and Cmax","[2]; model-predicted, 60 mg daily, compared with reference groups",< 20%
same,Area under the concentration–time curve (AUC),[3]; 60-mg dose,~ 3470 ng h/mL
same,Dose proportionality of PK,[3],dose-proportional up to a 300-mg single dose and multiple doses of 170 mg/day
same,Food effect,[3],no clinically significant food effect
same,Half-life (t1/2),[3],~ 11 h
same,Accumulation,[3]; multiple doses,no accumulation
same,Maximum plasma concentration (Cmax),[3]; [6],~ 740 ng/mL
same,Time to achieve a pharmacologically effective concentration,[3]; [6],≤ 30 min
same,EC90 (effective concentration that results in 90% inhibition of the CGRP receptor),[4],8.4 ng/mL
same,Transporter substrate status,P-gp,substrate
same,Transporter substrate status,BCRP,substrate
same,Transporter substrate status,OATP1B1,substrate
same,Transporter substrate status,OAT1,substrate
